This note sets out measurements from ChEMBL document CHEMBL4414566, “Cytotoxicity and Anti-inflammatory Properties of Apigenin-Derived Isolaxifolin” (J Nat Prod, 2019).

Common to all, as to format: functional
Experiment [1] has as its system MDA-MB-231. The experiment is described as follows: Induction of apoptosis in human MDA-MB-231 cells assessed as necrotic cells at 12.4 uM incubated for 48 hrs by annexin V-FITC/PI based flow cytometric analysis (Rvb= 0.74%). On the technique in general: In flow cytometry, cells or beads pass a laser one at a time.
Experiment [2] has as its system MDA-MB-231. Briefly: Induction of cell cycle arrest in human MDA-MB-231 cells assessed as accumulation of cells at G2/M phase at 17.3 uM incubated for 48 hrs by PI/RNase staining based flow cytometric analysis (reference value: 10.4%). In a few lines: (§1)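 Cell-cycle analysis: MDA-MB-231 cells were preincubated 24 h, then treated with 8.6, 12.4 or 17.3 μM for 48 h. Cells were pelleted, fixed in 75% ethanol at −20 °C overnight, and stained with PI/RNase for 15 min in the dark at ambient temperature. About 10 000 cells per well were analyzed by flow cytometry for DNA content.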

The subject of experiment [3] is MDA-MB-231. Briefly: Induction of cell cycle arrest in human MDA-MB-231 cells assessed as accumulation of cells at S phase at 12.4 uM incubated for 48 hrs by PI/RNase staining based flow cytometric analysis (reference value: 39.2%). In a few lines: as §1
Experiment [4] has as its system MDA-MB-231. Briefly: Induction of apoptosis in human MDA-MB-231 cells assessed as early apoptotic cells at 17.3 uM incubated for 48 hrs by annexin V-FITC/PI based flow cytometric analysis (Rvb= 0.24%).

As for `CC(C)=CCc1c2c(c(O)c3c(=O)cc(-c4ccc(O)cc4)oc13)C=CC(C)(C)O2` [LAXIFOLIN], the Activity stood at 1.19% in the experiment with MDA-MB-231 [1], 9.87% in the experiment on MDA-MB-231 [2], 28.2% with MDA-MB-231 [3] and 0.96% in the experiment on MDA-MB-231 [4].
